From PMC6851555 (Diabetes, Obesity & Metabolism, 2019)

How the values were obtained:
DIO-C57BL/6J mice = experiment: In vivo pharmacological evaluation in diet-induced obese mice; design: species or system mouse; conditions: YR4-42 50 mg/kg
In short: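 Male C57BL/6J mice (6 weeks old) on 60%-fat diet for 10 weeks, continued throughout; 16-week-old DIO mice randomised, n = 12/group, gavaged 38 days with 0.5% CMC-Na vehicle, pioglitazone 25 mg/kg or test compound 50 mg/kg; chow-fed vehicle controls. Body weight every 2 days; insulin tolerance test day 14 (AUC); day 38 liver weighed, TG/TC/FFA by kits normalised to tissue weight; mean ± SEM.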

[1] = target: T1, PPARγ ligand-binding domain (LBD) (Homo sapiens, UniProt P37231); experiment: PPARγLBD-Gal4-luciferase reporter transactivation assay; format: cell-based; conditions: 20 μmol/L GW9662, 10 μmol/L YR4-42; Figure 1H
T1 sequence (P37231 204-505): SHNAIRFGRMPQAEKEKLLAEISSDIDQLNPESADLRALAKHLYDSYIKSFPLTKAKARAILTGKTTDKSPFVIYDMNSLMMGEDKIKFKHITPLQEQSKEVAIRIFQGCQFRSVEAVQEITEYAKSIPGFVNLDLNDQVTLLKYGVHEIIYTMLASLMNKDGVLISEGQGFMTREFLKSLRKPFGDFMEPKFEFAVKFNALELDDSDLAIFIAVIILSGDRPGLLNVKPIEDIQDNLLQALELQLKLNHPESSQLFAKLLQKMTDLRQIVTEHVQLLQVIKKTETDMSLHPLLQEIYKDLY

SMILES	hepatic TG, total cholesterol and FFA (DIO-C57BL/6J mice; 38th day, pioglitazone 25 mg/kg oral, Figure 3K-M)	body weight of DIO mice (DIO-C57BL/6J mice; oral gavage 38 days, pioglitazone 25 mg/kg, Figure 3A,B)	effect of antagonist on PPARγ transactivation induced by YR4-42 [1]
CCc1ccc(CCOc2ccc(CC3SC(=O)NC3=O)cc2)nc1 (stereo not drawn) [pioglitazone]	increased	further enhanced weight gain	–
O=C(Nc1ccccc1)c1cc([N+](=O)[O-])ccc1Cl [GW9662]	–	–	inhibited
